Entries after “also recorded” stand apart in the source; their conditions may differ.
Assays:
[1] = molecular target: T1, human wild-type CFTR (Homo sapiens, UniProt P13569); assay: Fluorescence plate reader assay of CFTR function; type: cell-based; details: for CFTR activation activity (in words): plate reader assay, structure-activity discussion
Summary of the method: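 FRT cells stably coexpressing human wild-type CFTR and YFP-H148Q, grown near-confluent in 96-well plates. Washed with PBS, then 10 min in PBS with test compound plus 125 nM forskolin. YFP fluorescence read in single wells for 2 s baseline and 12 s after adding iodide solution (final 140 mM). Iodide influx rates give concentration–response curves; EC50 reported as mean ± SEM.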

[2] = system: mice; details: cited from earlier work
[3] = molecular target: T1, human wild-type CFTR; assay: Short-circuit current measurement in CFTR-expressing FRT cells; type: cell-based; details: data not shown
[4] = system: cellular cAMP level; assay: Cellular cAMP in FRT cells; type: cell-based, rat; details: 10 μM, 10 min, without or with 90 nM forskolin
[5] = system: cytoplasmic calcium; assay: Cytoplasmic calcium by Fluo-4 fluorescence in FRT cells; type: cell-based, rat; details: 10 μM, 5 min pretreatment, 100 μM ATP
[6] = system: calcium-activated chloride channels in HT-29 cells; assay: Non-TMEM16A CaCC activity in HT-29 cells expressing YFP; type: cell-based; details: 10 μM
Summary of the method: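 HT-29 cells expressing YFP used for non-TMEM16A calcium-activated chloride channel activity, with test compound at 10 μM. Iodide influx rate computed from YFP fluorescence.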

[7] = molecular target: T2, TMEM16A (Homo sapiens, UniProt Q5XXA6); assay: TMEM16A activity in FRT cells expressing YFP; type: cell-based; details: 10 μM
T2 sequence (Q5XXA6 1-986): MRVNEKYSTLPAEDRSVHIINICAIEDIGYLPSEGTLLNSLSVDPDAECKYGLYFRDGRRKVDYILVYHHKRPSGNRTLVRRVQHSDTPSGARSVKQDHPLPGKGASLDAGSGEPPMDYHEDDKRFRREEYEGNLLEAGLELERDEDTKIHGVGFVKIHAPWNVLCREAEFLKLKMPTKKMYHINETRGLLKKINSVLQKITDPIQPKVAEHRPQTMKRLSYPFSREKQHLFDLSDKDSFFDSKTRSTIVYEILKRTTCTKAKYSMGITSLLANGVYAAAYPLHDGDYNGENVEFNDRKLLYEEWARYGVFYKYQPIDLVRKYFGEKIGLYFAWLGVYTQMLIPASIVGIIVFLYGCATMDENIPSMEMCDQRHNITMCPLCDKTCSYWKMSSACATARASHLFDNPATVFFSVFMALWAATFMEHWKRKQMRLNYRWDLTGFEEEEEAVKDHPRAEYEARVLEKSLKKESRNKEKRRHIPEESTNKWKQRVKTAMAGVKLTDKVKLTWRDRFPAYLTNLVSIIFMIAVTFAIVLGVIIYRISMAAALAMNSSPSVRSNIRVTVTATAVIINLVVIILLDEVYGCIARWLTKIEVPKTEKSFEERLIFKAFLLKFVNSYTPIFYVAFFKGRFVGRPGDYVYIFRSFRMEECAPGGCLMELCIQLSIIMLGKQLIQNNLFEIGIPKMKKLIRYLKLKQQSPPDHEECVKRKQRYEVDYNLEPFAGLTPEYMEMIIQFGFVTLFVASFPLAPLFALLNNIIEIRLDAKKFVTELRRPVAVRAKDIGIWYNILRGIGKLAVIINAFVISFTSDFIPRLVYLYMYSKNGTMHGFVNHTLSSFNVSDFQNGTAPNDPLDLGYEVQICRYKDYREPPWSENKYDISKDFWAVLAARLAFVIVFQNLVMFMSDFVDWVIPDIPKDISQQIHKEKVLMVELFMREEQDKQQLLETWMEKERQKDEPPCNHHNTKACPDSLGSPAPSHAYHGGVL
Summary of the method: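 FRT cells coexpressing YFP and TMEM16A, tested with 10 μM test compound. Run like the YFP iodide-influx plate reader assay; iodide influx rate computed from fluorescence.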

[8] = system: loperamide-induced constipation in CD1 mice; assay: Loperamide-induced mouse model of acute constipation; type: in vivo; details: oral, 1 h before loperamide, 3-h stool
Summary of the method: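 CD1 mice aged 8–10 weeks got test compound or vehicle orally 1 h before loperamide 0.3 mg/kg ip. Vehicle was saline with 5% DMSO and 10% Kolliphor HS 15. Mice kept in metabolic cages with free food and water; stool collected for 3 h. Total weight, pellet count and water content (wet vs dry weight) measured. Mean ± SEM; unpaired Student's t-test, P < 0.05.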

[9] = In vitro hepatic microsomal metabolic stability; type: in vitro ADME, human; details: 60 min, hepatic microsomes, NADPH, 5 μM

T1 sequence (P13569 whole entry): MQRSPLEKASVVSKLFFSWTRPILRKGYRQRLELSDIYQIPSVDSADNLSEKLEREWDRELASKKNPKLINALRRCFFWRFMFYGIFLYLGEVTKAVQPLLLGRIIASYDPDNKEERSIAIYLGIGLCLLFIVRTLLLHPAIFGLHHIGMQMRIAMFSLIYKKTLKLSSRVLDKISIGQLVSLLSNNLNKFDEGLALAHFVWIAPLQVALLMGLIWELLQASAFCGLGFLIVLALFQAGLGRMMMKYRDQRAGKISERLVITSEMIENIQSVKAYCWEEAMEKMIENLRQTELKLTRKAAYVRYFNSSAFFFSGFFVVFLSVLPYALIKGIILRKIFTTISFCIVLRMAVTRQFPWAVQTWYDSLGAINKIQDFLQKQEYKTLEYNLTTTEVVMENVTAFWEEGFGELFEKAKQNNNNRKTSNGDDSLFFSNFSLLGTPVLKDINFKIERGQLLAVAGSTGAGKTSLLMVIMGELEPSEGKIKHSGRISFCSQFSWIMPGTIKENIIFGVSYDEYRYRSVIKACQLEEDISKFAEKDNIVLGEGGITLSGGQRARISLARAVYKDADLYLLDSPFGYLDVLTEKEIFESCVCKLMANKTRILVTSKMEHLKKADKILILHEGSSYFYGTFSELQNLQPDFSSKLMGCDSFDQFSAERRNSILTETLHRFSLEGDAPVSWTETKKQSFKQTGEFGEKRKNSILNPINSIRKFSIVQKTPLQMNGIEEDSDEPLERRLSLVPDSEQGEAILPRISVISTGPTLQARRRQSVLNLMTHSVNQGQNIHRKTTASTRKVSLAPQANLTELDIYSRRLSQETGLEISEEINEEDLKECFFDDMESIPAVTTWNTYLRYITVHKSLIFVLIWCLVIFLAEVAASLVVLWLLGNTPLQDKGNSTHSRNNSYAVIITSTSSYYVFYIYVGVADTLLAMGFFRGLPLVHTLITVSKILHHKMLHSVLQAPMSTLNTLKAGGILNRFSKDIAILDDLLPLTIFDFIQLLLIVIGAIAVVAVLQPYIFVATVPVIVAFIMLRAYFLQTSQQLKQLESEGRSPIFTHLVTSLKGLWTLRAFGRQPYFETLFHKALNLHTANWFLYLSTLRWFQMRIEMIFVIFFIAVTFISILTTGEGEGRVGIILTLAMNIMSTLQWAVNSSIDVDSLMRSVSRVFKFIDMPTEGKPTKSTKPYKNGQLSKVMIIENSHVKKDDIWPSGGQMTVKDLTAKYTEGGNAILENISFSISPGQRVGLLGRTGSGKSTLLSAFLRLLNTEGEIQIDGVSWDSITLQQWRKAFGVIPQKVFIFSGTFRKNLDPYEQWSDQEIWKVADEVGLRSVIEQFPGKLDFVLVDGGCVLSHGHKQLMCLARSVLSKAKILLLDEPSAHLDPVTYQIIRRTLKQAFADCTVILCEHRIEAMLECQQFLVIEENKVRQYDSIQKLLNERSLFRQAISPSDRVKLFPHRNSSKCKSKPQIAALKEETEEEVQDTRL

| SMILES | CFTR activation activity (in words) [1] | further results |
| --- | --- | --- |
| O=c1c(-c2cccc([N+](=O)[O-])c2)nc2cc(Cl)c(Cl)cc2n1Cc1ccccc1 [2d, 1-Benzyl-6,7-dichloro-3-(3-nitrophenyl)quinoxalin-2(1H)-one] | reduced activity | – |
| O=c1c(-c2ccc(C(F)(F)F)cc2)nc2ccccc2n1Cc1ccccc1 [1f, 1-Benzyl-3-(4-(trifluoromethyl)phenyl)quinoxalin-2(1H)-one] | low activity | – |
| Cc1cc2nc(-c3cccc([N+](=O)[O-])c3)c(=O)n(Cc3ccccc3)c2cc1C [2i, 1-Benzyl-6,7-dimethyl-3-(3-nitrophenyl)quinoxalin-2(1H)-one] | reduced activity | – |
| N#Cc1cccc(-c2nc3ccccc3n(Cc3ccccc3)c2=O)c1 [1l, 3-(4-Benzyl-3-oxo-3,4-dihydroquinoxalin-2-yl)benzonitrile] | greatly reduced activity | – |
| O=c1c(-c2cccc([N+](=O)[O-])c2)nc2ccccc2n1Cc1cccc2ccccc12 [3f, 1-(Naphthalen-1-ylmethyl)-3-(3-nitrophenyl)quinoxalin-2(1H)-one] | significantly reduced activity | – |
| O=c1c(-c2cccc([N+](=O)[O-])c2)nc2cc(Br)ccc2n1Cc1ccccc1 [2f, 1-Benzyl-6-bromo-3-(3-nitrophenyl)quinoxalin-2(1H)-one] | good activity; also recorded: underperforms by nearly an order of magnitude compared to unsubstituted 1c | – |
| Nc1ccc([N+](=O)[O-])cc1-c1nc2ccccc2n(Cc2ccccc2)c1=O [compound 4] | – | Off-target actions or toxicity ([2]; chronic administration in mice): no apparent off-target actions or toxicity; Metabolism [2]: rapid metabolism; Oral bioavailability ([2]; mice): minimal oral bioavailability |
| O=c1c(-c2cccc([N+](=O)[O-])c2)nc2ccccc2n1Cc1ccccn1 [3h, 3-(3-Nitrophenyl)-1-(pyridin-2-ylmethyl)quinoxalin-2(1H)-one] | comparable activity | – |
| O=c1c(-c2cccc([N+](=O)[O-])c2)nc2cc(F)c(F)cc2n1Cc1ccccc1 [2g, 1-Benzyl-6,7-difluoro-3-(3-nitrophenyl)quinoxalin-2(1H)-one] | reduced activity | – |
| O=c1c(-c2cccc([N+](=O)[O-])c2)nc2ccccc2n1Cc1ccccc1 [1c, 1-Benzyl-3-(3-nitrophenyl)quinoxalin-2(1H)-one] | – | Increase in potency compared to 4 ([1]; CFTR activation potency relative to 4): ~10 fold; Potency in nonpermeabilized versus permeabilized CFTR-expressing FRT cells [3]: similar; Effect on cellular cAMP level [4]: did not affect; Effect on cytoplasmic calcium and ATP-stimulated calcium elevation [5]: nor did it elevate cytoplasmic calcium or inhibit the ATP-stimulated elevation in cytoplasmic calcium; Inhibition or activation of calcium-activated chloride channels [6]: neither inhibited nor activated; Inhibition or activation of TMEM16A [7]: neither inhibited nor activated; Stool weight, pellet number and hydration [8]: fully normalized; Compound metabolized [9]: < 40% |
| O=c1c(-c2cccc([N+](=O)[O-])c2)nc2cc(Cl)ccc2n1Cc1ccccc1 [2b, 1-Benzyl-6-chloro-3-(3-nitrophenyl)quinoxalin-2(1H)-one] | good activity | – |
| O=c1c(-c2cccc([N+](=O)[O-])c2)nc2ccccc2n1Cc1ccco1 [3i, 1-(Furan-2-ylmethyl)-3-(3-nitrophenyl)quinoxalin-2(1H)-one] | comparable activity | – |
| O=c1c(-c2ccc([N+](=O)[O-])cc2)nc2ccccc2n1Cc1ccccc1 [1e, 1-Benzyl-3-(4-nitrophenyl)quinoxalin-2(1H)-one] | reduced activity | – |
| Nc1ccc(C(=O)O)cc1-c1nc2ccccc2n(Cc2ccccc2)c1=O [1k, 4-Amino-3-(4-benzyl-3-oxo-3,4-dihydroquinoxalin-2-yl)benzoic Acid] | inactive | – |
| O=c1c(-c2cccc([N+](=O)[O-])c2)nc2ccccc2n1Cc1ccc2ccccc2c1 [3g, 1-(Naphthalen-2-ylmethyl)-3-(3-nitrophenyl)quinoxalin-2(1H)-one] | significantly reduced activity | – |
| O=c1c(-c2ccccc2[N+](=O)[O-])nc2ccccc2n1Cc1ccccc1 [1d, 1-Benzyl-3-(2-nitrophenyl)quinoxalin-2(1H)-one] | reduced activity | – |
| COC(=O)c1ccc([N+](=O)[O-])c(-c2nc3ccccc3n(Cc3ccccc3)c2=O)c1 [1a, Methyl 3-(4-Benzyl-3-oxo-3,4-dihydroquinoxalin-2-yl)-4-nitrobenzoate] | very low activity | – |
| O=c1c(-c2ccc(F)c([N+](=O)[O-])c2)nc2ccccc2n1Cc1ccccc1 [1i, 1-Benzyl-3-(4-fluoro-3-nitrophenyl)quinoxalin-2(1H)-one] | reduced activity | – |
| O=c1c(-c2ccc3nonc3c2)nc2ccccc2n1Cc1ccccc1 [1m, 3-(Benzo[c][1,2,5]oxadiazol-5-yl)-1-benzylquinoxalin-2(1H)-one] | comparable potency to the nitro analog | – |
| O=c1c(-c2cccc(Br)c2)nc2ccccc2n1Cc1ccccc1 [1g, 1-Benzyl-3-(3-bromophenyl)quinoxalin-2(1H)-one] | low activity | – |
| O=c1c(-c2ccccc2)nc2ccccc2n1Cc1ccccc1 [1h, 1-Benzyl-3-phenylquinoxalin-2(1H)-one] | significantly lower activity | – |
| O=c1c(-c2cccc([N+](=O)[O-])c2)nc2ccccc2n1Cc1cccs1 [3j, 3-(3-Nitrophenyl)-1-(thiophen-2-ylmethyl)quinoxalin-2(1H)-one] | comparable activity | – |
| O=C(O)c1ccc([N+](=O)[O-])c(-c2nc3ccccc3n(Cc3ccccc3)c2=O)c1 [1b, 3-(4-Benzyl-3-oxo-3,4-dihydroquinoxalin-2-yl)-4-nitrobenzoic Acid] | very low activity | – |
| COC(=O)c1ccc(N)c(-c2nc3ccccc3n(Cc3ccccc3)c2=O)c1 [1j, Methyl 4-Amino-3-(4-benzyl-3-oxo-3,4-dihydroquinoxalin-2-yl)-benzoate] | moderately potent | – |

Reference: paper PMC5463557 (Journal of medicinal chemistry, 2017)
